Rows were chosen to be rich in hits. Some 3.8% of all compounds tested hit in one or more screens of this group.
RAM network inh: blocks the yeast RAM network. inhibition, % at 50 µM. S. cerevisiae dse1pr::URA3 reporter, 5-FOA growth OD615, 2 d; analog-sensitive cbk1-as2 kinase mutant strain. 1.8% of 190,000 active;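 active = inhibition above a set limit, 3 SD over mean compound inhibition, cut at about 8.4% in these data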;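 note: 0% = DMSO-only wells with no growth and 100% = 10 µM 1-NA-PP1 full growth; inhibition rescues growth on 5-FOA so higher OD means more RAM inhibition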
Yeast lifespan up: extends the lifespan of yeast. S. cerevisiae growth with nicotinamide, OD615; deaD strain in restrictive glucose medium. 0.68% of 130,000 active. AID 775. inhibition of the nicotinamide effect, % at 10 µM;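 active = inhibition above a set limit, placed 3 SD over the median of all compounds, cut at about 26% in these data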;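 note: 0% = nicotinamide-treated wells and 100% = cells grown without nicotinamide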
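Assay system: engineered S. cerevisiae DeaD replicative-lifespan strain, galactose-grown log-phase cells; Buffer or medium: CSMM-D glucose medium, restrictive; Probe or stimulus: nicotinamide 1.5 mM; Compound: single dose 10 µM compound, 0.25% DMSO; Schedule: 4 h preincubation then 48 h treatment at 30 °C; Technique: OD615 measurement.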
BB579 growth dn: yeast BB579 growth reduction in restrictive medium | inhibition, % at 10 µM | 0.51% of 140,000 active | S. cerevisiae BB579 growth, OD615, 48 h | AID 804;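 active = inhibition above a set limit, 3 SD over the mean compound inhibition, cut at about 44% in these data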
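System: Saccharomyces cerevisiae DeaD strain BB579, replicative lifespan model yeast | Buffer or medium: Restrictive glucose-based CSMM-D medium | Times: 4 h preincubation and 48 h exposure at 30 °C | Detection: OD615 turbidity measurement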
Measles CPE: protection of cells from measles virus. Measles virus-infected cells, CPE protection, absorbance. protection (pct of control), % at 4 µM. 1.5% of 140,000 active; in the data active = protection mostly above about 24%, no sharp cut-off; inactive = mostly below about 26%
* = called active by the depositor; nt = no result given.

SMILES	RAM network inh	Yeast lifespan up	BB579 growth dn	Measles CPE
O=C(COc1ccccc1F)N1c2ccccc2CCc2ccccc21	2.7	0.6	-6.2	14.6
CC(=O)c1ccc(N=Cc2c(O)n(-c3cc(Cl)ccc3N3CCOCC3)c(=O)c3ccccc23)cc1	8.6*	-2.6	-27.7	3.0
CCOC(=O)CN(c1ccccn1)S(=O)(=O)c1ccccc1	0.4	-8.1	18.6	35.0*
O=C(Cc1ccc(Cl)cc1Cl)Nc1cccc(S(=O)(=O)Nc2ccccc2F)c1	8.8*	14.7	1.7	14.1
O=C(O)C/C=C(/NC(=O)OCc1ccccc1)C(=O)OCc1ccccc1	1.9	nt	nt	nt
Cc1cc(NC(=O)CSc2cc(Cl)ccc2Cl)n(-c2ccccc2)n1	2.6	8.8	1.9	6.2
CC1=NN(C(C#N)c2c(C)nn(Cc3ccccc3)c2C)C(C)(C)C1 (stereo not drawn)	1.3	nt	nt	nt
CCOC(=O)c1c(-c2cccc([N+](=O)[O-])c2)csc1NC(=O)C1CCCCC1	8.6*	nt	-30.6	18.6
Cc1cccc(-c2nc(C#N)c(NC3CCCCC3)o2)c1	0.0	-8.1	-23.6	43.1*
COc1cccc(-c2cc(C(=O)N3CC4(C)CC3CC(C)(C)C4)no2)c1 (stereo not drawn)	10.3*	1.0	-72.0	7.3
CCN(CC)S(=O)(=O)c1ccc(C)c(N=C=S)c1	3.5	nt	nt	nt
O=C(CSc1nnc(-c2n[nH]c3ccccc23)n1-c1ccccc1)Nc1cccc(Cl)c1	8.8*	6.7	-47.5	16.4
O=C(O)C1CCCN(S(=O)(=O)c2ccc3c(c2)OCCO3)C1 (stereo not drawn)	-0.6	nt	nt	nt
COc1cc2cc(CN(Cc3cccnc3)C(=O)Nc3ccccc3F)c(=O)[nH]c2cc1OC	-0.2	nt	nt	nt
COc1ccc(-n2nc([N+](=O)[O-])c(=NCCC3=CCCCC3)n2O)cc1	-0.6	nt	nt	nt
COc1cccc(-c2nc(CS(=O)(=O)CC(=O)NCCCOC(C)C)c(C)o2)c1	-0.8	-2.3	-11.5	40.8*
CC1CCCCC1NC(=O)/C(C#N)=C/c1ccccc1F (stereo not drawn)	-1.5	63.1*	-24.6	4.1
C=CCN1C(=O)C(Cc2ccc(OCC)cc2)S/C1=N\N=C\c1cccs1 (stereo not drawn)	9.3*	29.6*	-43.6	3.2
CC1=C(C(=O)OCc2ccccc2)C(c2ccccc2-c2ccccc2)NC(=O)N1CCCCCC(=O)O (stereo not drawn)	3.5	11.1	-59.8	2.1
CC(=O)c1cccc(CN2CCCC(CCC(=O)NCc3ccccc3F)C2)c1 (stereo not drawn)	1.2	nt	nt	nt
O=C(c1c(O)c2ccccc2oc1=O)C1CCCCC1	-0.5	28.7*	-3.9	39.5
CC(=O)Nc1ccc(N2CC(C)(C)C2=O)cc1	-1.1	nt	nt	nt
CCOC(=O)c1cc(-c2ccc(F)cc2)n(CCC(=O)NC2CCN(Cc3ccccc3)CC2)c1C	1.8	nt	nt	nt
Cc1cc(C(=O)COC(=O)c2ccc3c(c2)OCO3)c(C)n1Cc1cccs1	7.0	-0.5	-43.0	11.0
COC(=O)c1nn(-c2ccc(Cl)cc2)c(=O)cc1Sc1ccccn1	-0.1	27.4	-25.1	28.1*
SMILES	RAM network inh	Yeast lifespan up	BB579 growth dn	Measles CPE
COc1ccc([N+](=O)[O-])cc1N(CC(=O)N1CCCCC1)S(C)(=O)=O	1.4	nt	nt	nt
COc1ccccc1CNC(=O)CCC(=O)Nc1nnc(C(C)C)s1	-0.7	-5.2	-11.2	18.3
CCc1ccc(N2CC(C(=O)Nc3nccs3)CC2=O)cc1 (stereo not drawn)	0.5	-0.9	-12.7	34.6*
COc1c(F)c(F)c(C(=O)Nc2ccc3oc(-c4ccncc4)nc3c2)c(F)c1F	8.9*	-10.8	-14.3	3.8
C=CCCCCCCCCC(=O)NNC1=CC(=O)CC(C)(C)C1	1.0	-7.0	-42.7	5.6
Cn1c(=O)c2nc(NCc3ccccc3)cnc2n(C)c1=O	0.9	-12.3	13.4	4.6
COc1ccccc1NC(=O)CCC(=O)O	1.8	-11.1	-25.7	71.3*
CCNC(=S)N/N=C/c1cn(Cc2ccc(F)cc2)c2ccccc12	0.1	-7.0	-16.0	29.2*
CN(C)c1ccc(N=Nc2ccccc2C(=O)OCC(=O)N(C)c2ccccc2)cc1	10.3*	-5.3	-12.2	7.3
NC(=O)CSc1ncnc2c1oc1ccccc12	2.5	-7.8	30.8	9.0
COc1ccc(-n2c(C)cc(SC)c(C(C)=O)c2=S)cc1	0.1	-3.8	-47.3	97.5*
COc1ccc(O[C@H]2C=C[C@@H](c3ccccc3)O[C@@H]2COC(=O)CC/C(C)=N/O[C@@H](C)c2cn([C@H](CO)Cc3ccccc3)nn2)cc1	10.6*	3.1	-60.0	12.0
O=C(O)CC(NC(=O)OCc1ccccc1)c1ccccc1 (stereo not drawn)	-1.0	-11.8	-11.1	20.0*
O=C(CSc1nnc(SCc2ccccc2)s1)N/N=C/C=C\c1ccco1	11.1*	-1.6	-22.2	6.8

Source: PubChem BioAssay
